Laboratory results taken from ChEMBL document CHEMBL1156059, “Thienopyrimidine-based P2Y12 platelet aggregation inhibitors” (Bioorg Med Chem Lett, 2009).

Columns and labels:
P2Y purinoceptor 12 [1] = target: T1, P2Y purinoceptor 12 (Homo sapiens, UniProt Q9H244); experiment: Binding affinity to human recombinant P2Y12 receptor expressed on CHO cell membrane; assay type: cell membranes
Procedure, shortened: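 Competition binding against 33P 2-MeSADP (added as a 1 nM solution) on membranes from CHO cells transfected with recombinant human P2Y12. Membranes were used at 10, 1 or 0.3 µg/well depending on method. Buffer contained 0.02% BSA, ascorbic acid and protease inhibitors. Cold 2-MeSADP (1.5 µM solution) served as control. Compounds were run as a seven-point threefold series from 10 µM, in triplicate. Plates were incubated 1 h at room temperature, then GF/B filtered and scintillation counted.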

[2] = Antiplatelet aggregatory activity in human platelet rich plasma assessed as inhibition of ADP-induced platelet aggregation; assay type: functional
Procedure, shortened: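 Human PRP was obtained by centrifuging whole blood at 200g for 15 min at room temperature, then adjusted to 300,000 platelets/µL with autologous platelet-poor plasma (2380g spin). Stirred PRP was mixed with compound, and aggregation was started with 20 µM ADP. Aggregation was read as the increase in light transmittance on a microplate spectrophotometer. Each concentration was run in duplicate.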

P2Y purinoceptor 12 [3] = target: T1, P2Y purinoceptor 12; experiment: Binding affinity to human recombinant P2Y12 receptor expressed in CHO cell membrane in presence of HSA and human AGP; assay type: cell membranes
Procedure, shortened: (§1)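 Same 33P 2-MeSADP filtration binding on recombinant human P2Y12 CHO membranes (1 or 0.3 µg/well), room temperature, 1 h. Membranes were prepared with 5X HSA (1.75%) and 5X AGP (0.075%). Compounds were run as a seven-point threefold series from 10 µM, in triplicate. Fold shift is the Ki with added protein divided by the Ki without protein.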

Homo sapiens = species on record: Homo sapiens; experiment: Ratio of Ki for human recombinant P2Y12 in presence of HSA and AGP to Ki for human recombinant P2Y12; procedure, shortened: as §1

T1 sequence (Q9H244 whole entry): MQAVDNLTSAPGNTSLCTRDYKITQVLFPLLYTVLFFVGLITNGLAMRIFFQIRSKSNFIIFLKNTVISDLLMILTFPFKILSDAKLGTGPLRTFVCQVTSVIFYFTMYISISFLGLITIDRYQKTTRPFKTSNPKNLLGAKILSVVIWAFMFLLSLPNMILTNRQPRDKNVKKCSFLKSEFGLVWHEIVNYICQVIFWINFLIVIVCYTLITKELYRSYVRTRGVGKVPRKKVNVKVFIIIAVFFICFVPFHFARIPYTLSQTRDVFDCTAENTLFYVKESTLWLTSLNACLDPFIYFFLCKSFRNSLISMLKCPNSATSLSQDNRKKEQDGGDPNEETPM

Row | Ki (P2Y purinoceptor 12 [1]) | IC50 [2] | Ki (P2Y purinoceptor 12 [3]) | Ratio Ki (Homo sapiens) | Structure (SMILES)
1 | 130 nM | 1250 nM |  |  | CCc1cc2c(N3CCN(C(=O)Oc4cccc5ccccc45)CC3)ncnc2s1
2 | 37 nM | 42000 nM | 161 nM | 4.3 | CCc1cc2c(N3CCN(C(=O)c4ccc(-c5ccccc5)cn4)CC3)nc(NC(=O)NCCC(=O)O)nc2s1
3 | 295 nM | 16000 nM | 367 nM | 1.2 | CCC(=O)N1CCN(c2nc(NC(=O)NCCC(=O)O)nc3sc(CC)cc23)CC1
4 |  | 5000 nM | 10 nM | 3.3 | CCc1cc2c(N3CCN(C(=O)c4ccc(-c5ccccc5)cc4)CC3)nc(NC(=O)NCCC(=O)O)nc2s1
5 | 37 nM | 21000 nM | 163 nM | 4.4 | CCc1cc2c(N3CCN(C(=O)c4ccc(-c5ccccc5)cc4)CC3)nc(NCCO)nc2s1
6 | 177 nM | 18000 nM | 172 nM | 1 | CCc1cc2c(N3CCN(C(=O)CC(F)(F)F)CC3)nc(NC(=O)NCCC(=O)O)nc2s1
7 | 460 nM | 38000 nM | 380 nM | 0.8 | CCc1cc2c(N3CCN(C(C)=O)CC3)nc(NC(=O)NCCC(=O)O)nc2s1
8 | 4400 nM |  |  |  | CCc1cc2c(N3CCN(C(=O)c4ccccc4)CC3)ncnc2s1
9 | 839 nM | > 100000 nM | 1810 nM | 2 | CCc1cc2c(N3CCN(C(=O)c4ccc(-c5ccccc5)cc4)CC3)nc(N3CCN(C(=O)C(F)(F)F)CC3)nc2s1
10 | 5 nM | 4000 nM | 31 nM | 6 | CCc1cc2c(N3CCN(C(=O)c4ccc(-c5ccccc5)cc4)CC3)nc(N3C[C@@H](O)C[C@H]3C(=O)O)nc2s1
11 | 539 nM | 25000 nM | 593 nM | 1.1 | CCc1cc2c(N3CCN(C(=O)COc4ccccc4)CC3)nc(NC(=O)NCCC(=O)O)nc2s1
12 | 78 nM | 56000 nM | 441 nM | 5.6 | CCc1cc2c(N3CCN(C(=O)c4ccc(-c5ccccc5)cc4)CC3)nc(NCCCO)nc2s1
13 |  | 4000 nM |  |  | CCc1cc2c(N3CCN(C(=O)CCCCOc4ccccc4)CC3)ncnc2s1
14 | 240 nM | 40000 nM | 325 nM | 1.3 | CCc1cc2c(N3CCN(C(=O)c4ccc(-c5ccccc5)cc4)CC3)nc(N3CCC(N)CC3)nc2s1
15 | 35 nM | 37000 nM | 241 nM | 7 | CCc1cc2c(N3CCN(C(=O)c4ccc(-c5ccccc5)cc4)CC3)nc(N3CCC(O)C3)nc2s1 (stereo not drawn)
16 | 31 nM | 73000 nM | 203 nM | 6.5 | CCc1cc2c(N3CCN(C(=O)c4ccc(-c5ccccc5)cc4)CC3)nc(N3CCCC(C(N)=O)C3)nc2s1 (stereo not drawn)

Row | Ki (P2Y purinoceptor 12 [1]) | IC50 [2] | Ki (P2Y purinoceptor 12 [3]) | Ratio Ki (Homo sapiens) | Structure (SMILES)
17 | 27 nM | 30000 nM | 297 nM | 11 | CCc1cc2c(N3CCN(C(=O)c4ccc(-c5ccccc5)cc4)CC3)nc(N3CC(O)C3)nc2s1
18 | 19 nM | 11000 nM | 75 nM | 4 | CCc1cc2c(N3CCN(C(=O)c4ccc(-c5ccccc5)cc4)CC3)nc(NC[C@@H](O)CO)nc2s1
19 | 4 nM | 3000 nM | 21 nM | 5 | CCc1cc2c(N3CCN(C(=O)c4ccc(-c5ccccc5)cc4)CC3)nc(N3[C@@H](C(N)=O)CC[C@H]3C(N)=O)nc2s1
20 | 660 nM | 28000 nM |  |  | CCc1cc2c(N3CCN(C(=O)Cc4ccccc4)CC3)ncnc2s1
21 | 29 nM | 7000 nM |  |  | CCc1cc2c(N3CCN(C(=O)c4ccc(-c5ccccc5)cc4)CC3)ncnc2s1
22 |  | 57000 nM | 122 nM | 15 | CCc1cc2c(N3CCN(C(=O)c4ccc(-c5ccccc5)cc4)CC3)nc(NCCC(=O)O)nc2s1
23 | 68 nM | 34000 nM | 140 nM | 2 | CCc1cc2c(N3CCN(C(=O)Cc4ccc(F)c(F)c4)CC3)nc(NC(=O)NCCC(=O)O)nc2s1
24 | 213 nM | 86000 nM | 783 nM | 3.7 | CCc1cc2c(N3CCN(C(=O)CCOc4ccccc4)CC3)nc(NC(=O)NCCC(=O)O)nc2s1
25 | 2990 nM | 28000 nM |  |  | CCc1cc2c(N3CCN(C(=O)CC(F)(F)F)CC3)ncnc2s1
26 | 410 nM | 45000 nM | 397 nM | 1 | CCc1cc2c(N3CCN(C(=O)c4ccc(-c5ccccc5)cc4)CC3)nc(N3CCNCC3)nc2s1
27 | 2100 nM | 8000 nM |  |  | CCc1cc2c(N3CCN(C(=O)CC(C)C)CC3)ncnc2s1
28 | 191 nM | 39000 nM | 447 nM | 2.3 | CCc1cc2c(N3CCN(C(=O)COc4cccc(OC)c4)CC3)nc(NC(=O)NCCC(=O)O)nc2s1
29 | 223 nM | 16000 nM | 231 nM | 1 | CCc1cc2c(N3CCN(C(=O)Cc4ccccc4)CC3)nc(NC(=O)NCCC(=O)O)nc2s1
30 |  | 18000 nM |  |  | CCc1cc2c(N3CCN(C(=O)C(F)(F)F)CC3)ncnc2s1
31 | 36 nM | 4000 nM | 46 nM | 1.3 | CCc1cc2c(N3CCN(C(=O)C(C)C)CC3)nc(NC(=O)NCCC(=O)O)nc2s1
